Experimental data reported in ChEMBL document CHEMBL3351741, “Fused heterocycles bearing bridgehead nitrogen as potent HIV-1 NNRTIs. Part 2: discovery of novel [1,2,4]Triazolo[1,5-a]pyrimidines using a structure-guided core-refining approach” (Eur J Med Chem, 2014).

Experiments:
[1] = system: Human immunodeficiency virus 1; assay: Antiviral activity against HIV-1 harboring wild-type reverse transcriptase; format: functional, organism-based
[2] = system: Human immunodeficiency virus 1; assay: Antiviral activity against HIV-1 harboring RT Y181C mutant; format: functional, organism-based
[3] = system: Human immunodeficiency virus 1; assay: Antiviral activity against HIV-1 harboring RT Y188L mutant; format: functional, organism-based
[4] = system: Human immunodeficiency virus 1; assay: Antiviral activity against HIV-1 harboring RT K103N/Y181C double mutant; format: functional, organism-based
[5] = system: Human immunodeficiency virus 1; assay: Antiviral activity against HIV-1 3B infected in human MT4 cells assessed as protection from viral cytopathicity after 5 days by MTT assay; format: functional, organism-based; conditions: Human immunodeficiency virus 1, 3B, MT4, 120 h
In short: (§1)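 MT-4 cells (6 × 10⁵ cells/ml) infected with HIV-1 IIIB or HIV-2 ROD stock at 100-300 CCID₅₀; compounds added as 10× stocks. After 5 days, viability read by MTT reduction at 540 and 690 nm, using median OD of two or three wells. EC₅₀ is the concentration giving 50% protection from viral cytopathicity.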

[6] = system: Human immunodeficiency virus 1; assay: Antiviral activity against HIV-1 RES056 harboring RT K103N/Y181C double mutant infected in human MT4 cells assessed as protection from viral cytopathicity after 5 days by MTT assay; format: functional, organism-based; conditions: Human immunodeficiency virus 1, RES056, MT4, 120 h
In short: (§2)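 MT-4 cells resuspended at 6 × 10⁵ cells/ml, infected with HIV-1 IIIB, RES056 or HIV-2 ROD at 100-300 CCID50, or mock-infected; test compounds added from 10× stocks. After 5 days, viability read by MTT at 540 and 690 nm, median OD of two or three wells. EC50 = 50% protection from cytopathicity; CC50 = 50% viability loss in mock-infected cells; SI = CC50/EC50.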

[7] = system: Human immunodeficiency virus 2; assay: Antiviral activity against HIV-2 ROD infected in human MT4 cells assessed as protection from viral cytopathicity after 5 days by MTT assay; format: functional, organism-based; conditions: Human immunodeficiency virus 2, ISOLATE ROD, MT4, 120 h; in short: as §1
[8] = Cytotoxicity against mock-infected human MT4 cells after 5 days by MTT assay; format: cell-based
In short: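 Mock-infected MT-4 cells (6 × 10⁵ cells/ml) received culture medium in place of virus and were exposed to compounds added as 10× stocks. After 5 days, viability was read by MTT at 540 and 690 nm, using median OD of two or three wells. CC₅₀ is the concentration cutting viability by 50%. '>' marks the highest concentration tested without cytotoxicity.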

[9] = Selectivity index, ratio of CC50 for mock-infected human MT4 cells to EC50 for HIV-1 3B infected in human MT4 cells; format: toxicity, cell-based; conditions: mock-infected and infected with HIV-1 3B, read-out: Ratio CC50/EC50; in short: as §2
[10] = Selectivity index, ratio of CC50 for mock-infected human MT4 cells to EC50 for HIV-1 RES056 harboring RT K103N/Y181C double mutant infected in human MT4 cells; format: toxicity, cell-based; conditions: read-out: Ratio CC50/EC50; in short: as §2
[11] = Selectivity index, ratio of CC50 for mock-infected human MT4 cells to EC50 for HIV-2 ROD infected in human MT4 cells; format: toxicity, cell-based; conditions: mock-infected and infected with HIV-2 ROD, read-out: Ratio CC50/EC50; in short: as §2
[12] = molecular target: Human immunodeficiency virus type 1 reverse transcriptase (Human immunodeficiency virus 1, UniProt Q72547); assay: Inhibition of purified recombinant HIV-1 reverse transcriptase after 1 hr using biotin-labeled dUTP by digoxigenin-peroxidase assay
In short: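 Kit-based colorimetric ELISA with recombinant wild-type HIV-1 RT, poly(A)·oligo(dT)15 template/primer, dNTPs including digoxigenin- and biotin-labeled dUTP, in lysis buffer ± inhibitor, incubated 1 h at 37 °C. Product captured on streptavidin, detected with anti-DIG-peroxidase and ABTS, absorbance at 405 nm. Several concentrations tested; % inhibition taken relative to the no-inhibitor sample.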

Work on `Cc1cc(C#N)cc(C)c1Oc1nc(Nc2ccc(C#N)cc2)nc2[nH]ccc12` yielded an EC50 [1] of 0.00016 µM, an EC50 [2] of 0.0045 µM and an EC50 [3] of 0.004 µM. It also gave an EC50 [4] of 0.0078 µM.
Work on `Cc1cc(C#N)cc(C)c1Oc1nc(Nc2ccc(C#N)cc2)nc2cc[nH]c12` yielded an EC50 [1] of 0.00025 µM, an EC50 [2] of 0.0014 µM and an EC50 [3] of 0.0011 µM. It also gave an EC50 [4] of 0.0038 µM.
In the case of `Cc1cccc(C)c1Oc1cc(Nc2ccc(C#N)cc2)n2ncnc2n1`, the EC50 [5] is reported as 1.5 µM, the EC50 [6] is reported as > 253 µM and the EC50 [7] is reported as > 253 µM. The CC50 at 120 h [8] was 253 µM, the selectivity ratio [9] was 170 and the selectivity ratio [10] was < 1. For the same molecule, the selectivity ratio [11] was < 1.
With `Cc1cc(C)c(Oc2cc(Nc3ccc(C#N)cc3)n3ncnc3n2)c(C)c1` the EC50 [5] was 0.07 µM, the EC50 [6] was ≥ 50 µM and the EC50 [7] was > 106 µM. The CC50 at 120 h [8] was 106 µM, the selectivity ratio [9] was 1450 and the selectivity ratio [10] was ≤ 2. For the same molecule, the selectivity ratio [11] was < 1.
With `Cc1cc(Br)cc(C)c1Oc1cc(Nc2ccc(C#N)cc2)n2ncnc2n1` the EC50 [5] was 0.3 µM, the EC50 [6] was > 128 µM and the EC50 [7] was > 128 µM. The CC50 at 120 h [8] was 128 µM, the selectivity ratio [9] was 427 and the selectivity ratio [10] was < 1. For the same molecule, the selectivity ratio [11] was < 1.
With `N#Cc1ccc(Nc2cc(Oc3c(Cl)cc(Cl)cc3Cl)nc3ncnn23)cc1` the EC50 [5] was 0.3 µM, the EC50 [6] was > 32 µM and the EC50 [7] was > 32 µM. For the same molecule, the CC50 at 120 h [8] was 32 µM, the selectivity ratio [9] was 109 and the selectivity ratio [10] was < 1. The selectivity ratio [11] was < 1.
For `N#Cc1ccc(Nc2cc(Oc3c(F)cc(F)cc3F)nc3ncnn23)cc1`, the EC50 [5] was > 174 µM, the EC50 [6] was > 174 µM and the EC50 [7] was > 174 µM. The CC50 at 120 h [8] was 174 µM, the selectivity ratio [9] was < 1 and the selectivity ratio [10] was < 1. The selectivity ratio [11] was < 1.
With `Cc1cccc(C)c1Oc1cc(Nc2ccc(C#N)cc2)nc2ncnn12` the EC50 [5] was 1.3 µM, the EC50 [6] was > 233 µM and the EC50 [7] was > 233 µM. The CC50 at 120 h [8] was 233 µM, the selectivity ratio [9] was 182 and the selectivity ratio [10] was < 1. For the same molecule, the selectivity ratio [11] was < 1.
For `N#Cc1ccc(Nc2cc(Oc3c(Cl)cccc3Cl)n3ncnc3n2)cc1`, the EC50 [5] was 3.4 µM, the EC50 [6] was > 150 µM and the EC50 [7] was > 150 µM. For the same molecule, the CC50 at 120 h [8] was 150 µM, the selectivity ratio [9] was 44 and the selectivity ratio [10] was < 1. The selectivity ratio [11] was < 1.
For `Cc1cc(C)c(Oc2cc(Nc3ccc(C#N)cc3)nc3ncnn23)c(C)c1`, the EC50 [5] was 0.05 µM, the EC50 [6] was > 164 µM and the EC50 [7] was > 164 µM. For the same molecule, the CC50 at 120 h [8] was 164 µM, the selectivity ratio [9] was 3200 and the selectivity ratio [10] was < 1. The selectivity ratio [11] was < 1.
In the case of `Cc1cc(C)c(Oc2cc(Nc3ccc([N+](=O)[O-])cc3)nc3ncnn23)c(C)c1`, the EC50 [5] is reported as 0.6 µM, the EC50 [6] is reported as > 33 µM and the EC50 [7] is reported as > 33 µM. For the same molecule, the CC50 at 120 h [8] was 33 µM, the selectivity ratio [9] was 57 and the selectivity ratio [10] was < 1. The selectivity ratio [11] was < 1.
In the case of `Cc1cc(C)c(Oc2cc(Nc3ccc(Cl)cc3)nc3ncnn23)c(C)c1`, the EC50 [5] is reported as 0.05 µM, the EC50 [6] is reported as > 46 µM and the EC50 [7] is reported as > 46 µM. For the same molecule, the CC50 at 120 h [8] was 46 µM, the selectivity ratio [9] was 864 and the selectivity ratio [10] was < 1. For the same molecule, the selectivity ratio [11] was < 1.
In the case of `Cc1ccc(Nc2cc(Oc3c(C)cc(C)cc3C)n3ncnc3n2)cc1`, the EC50 [5] is reported as 0.07 µM, the EC50 [6] is reported as > 47 µM and the EC50 [7] is reported as > 47 µM. For the same molecule, the CC50 at 120 h [8] was 47 µM, the selectivity ratio [9] was 649 and the selectivity ratio [10] was < 1. For the same molecule, the selectivity ratio [11] was < 1.
With `COc1ccc(Nc2cc(Oc3c(C)cc(C)cc3C)n3ncnc3n2)cc1` the EC50 [5] was 0.2 µM, the EC50 [6] was > 37 µM and the EC50 [7] was > 37 µM. The CC50 at 120 h [8] was 37 µM, the selectivity ratio [9] was 165 and the selectivity ratio [10] was < 1. The selectivity ratio [11] was < 1.
For `Cc1cc(Br)cc(C)c1Oc1cc(Nc2ccc(C#N)cc2)nc2ncnn12`, the EC50 [5] was 0.23 µM, the EC50 [6] was > 136 µM and the EC50 [7] was > 136 µM. For the same molecule, the CC50 at 120 h [8] was 136 µM, the selectivity ratio [9] was 579 and the selectivity ratio [10] was < 1. For the same molecule, the selectivity ratio [11] was < 1.
For `Cc1cc(C#N)cc(C)c1Oc1cc(Nc2ccc(C#N)cc2)nc2ncnn12`, the EC50 [5] was 1.2 µM, the EC50 [6] was > 224 µM and the EC50 [7] was > 224 µM. For the same molecule, the CC50 at 120 h [8] was 224 µM, the selectivity ratio [9] was 182 and the selectivity ratio [10] was < 1. The selectivity ratio [11] was < 1 and the IC50 [12] was 0.39 µM.
For `Cc1cc(Cl)cc(C)c1Oc1cc(Nc2ccc(C#N)cc2)nc2ncnn12`, the EC50 [5] was 0.4 µM, the EC50 [6] was > 104 µM and the EC50 [7] was > 104 µM. The CC50 at 120 h [8] was 104 µM, the selectivity ratio [9] was 256 and the selectivity ratio [10] was < 1. The selectivity ratio [11] was < 1.
In the case of `N#Cc1ccc(Nc2cc(Oc3c(Cl)cc(Cl)cc3Cl)n3ncnc3n2)cc1`, the EC50 [5] is reported as 0.6 µM, the EC50 [6] is reported as > 29 µM and the EC50 [7] is reported as > 29 µM. For the same molecule, the CC50 at 120 h [8] was 29 µM, the selectivity ratio [9] was 47 and the selectivity ratio [10] was < 1. For the same molecule, the selectivity ratio [11] was < 1.
In the case of `N#Cc1ccc(Nc2cc(Oc3c(Br)cc(Br)cc3Br)n3ncnc3n2)cc1`, the EC50 [5] is reported as 0.3 µM, the EC50 [6] is reported as > 47 µM and the EC50 [7] is reported as > 47 µM. For the same molecule, the CC50 at 120 h [8] was 47 µM, the selectivity ratio [9] was 142 and the selectivity ratio [10] was < 1. The selectivity ratio [11] was < 1.
In the case of `Cc1cc(Br)c(Oc2cc(Nc3ccc(C#N)cc3)nc3ncnn23)c(Br)c1`, the EC50 [5] is reported as 0.05 µM, the EC50 [6] is reported as > 192 µM and the EC50 [7] is reported as > 192 µM. For the same molecule, the CC50 at 120 h [8] was 192 µM, the selectivity ratio [9] was 3620 and the selectivity ratio [10] was < 1. For the same molecule, the selectivity ratio [11] was < 1.
With `Cc1cc(C)c(Nc2cc(Nc3ccc(C#N)cc3)nc3ncnn23)c(C)c1` the EC50 [5] was 0.02 µM, the EC50 [6] was 7.6 µM and the EC50 [7] was > 190 µM. The CC50 at 120 h [8] was 190 µM, the selectivity ratio [9] was 8990 and the selectivity ratio [10] was 25. For the same molecule, the selectivity ratio [11] was < 1.
With `Cc1cccc(C)c1Nc1cc(Nc2ccc(C#N)cc2)nc2ncnn12` the EC50 [5] was 2.1 µM, the EC50 [6] was > 272 µM and the EC50 [7] was > 272 µM. The CC50 at 120 h [8] was 272 µM, the selectivity ratio [9] was 127 and the selectivity ratio [10] was < 1. The selectivity ratio [11] was < 1.
With `CC(C)Nc1cccnc1N1CCN(C(=O)c2cc3cc(NS(C)(=O)=O)ccc3[nH]2)CC1` [DELAVIRDINE] the EC50 [5] was 0.07 µM, the EC50 [6] was > 36 µM and the CC50 at 120 h [8] was > 36 µM. The selectivity ratio [9] was > 494 and the selectivity ratio [10] was 1.
With `Cc1ccnc2c1NC(=O)c1cccnc1N2C1CC1` [NEVIRAPINE] the EC50 [5] was 0.15 µM, the EC50 [6] was 2.9 µM and the CC50 at 120 h [8] was > 15 µM. The selectivity ratio [9] was > 14 and the selectivity ratio [10] was > 5.
